Experimental data taken from ChEMBL document CHEMBL3244219, “Synthesis of [1-sarcosine, 8-O-methylserine]angiotensin II and 1-substituted analogues of [8-threonine]angiotensin II as antagonists of angiotensin II” (J Med Chem, 1977).
Where a SMILES comes first, the peptide text is derived from it. [ ]: non-standard residue; d: D form. The star is where a group is joined. Guanidinoacetyl = N=C(N)NCC(=O)*; NMeI = CC[C@H](C)[C@H](NC)C(=O)O; Me2Gly = CN(C)CC(=O)*; Sar = CNCC(=O)O

What was measured:
[1] = test system: Rattus norvegicus; test: Pressor activity in ganglion-blocked vagotomized rat assessed as rise in blood pressure at 250 ng/kg/min, iv administered as infusion measured after 3 mins relative to control; type: functional
Summary of the method: (§1)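 Vagotomized, ganglion-blocked rats were infused with the analogue. Rise in blood pressure (mmHg) was read at 3, 10 and 30 min of infusion. Values are mean ± error over several rats per analogue.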

[2] = test system: Rattus norvegicus; test: Pressor activity in ganglion-blocked vagotomized rat assessed as rise in blood pressure at 250 ng/kg/min, iv administered as infusion measured after 10 mins relative to control; type: functional; summary of the method: as §1
[3] = test system: Rattus norvegicus; test: Pressor activity in ganglion-blocked vagotomized rat assessed as rise in blood pressure at 250 ng/kg/min, iv administered as infusion measured after 30 mins relative to control; type: functional; summary of the method: as §1
[4] = test system: Rattus norvegicus; test: Pressor activity in ganglion-blocked vagotomized rat administered as bolus injection relative to [Asp1,Ile8]angiotension 2; type: functional
Summary of the method: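 Vagotomized, ganglion-blocked rats received a bolus injection of the analogue. Pressor activity is expressed as percent relative to [Asp¹,Ile⁸]angiotensin II, set at 100.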

[5] = Antagonist activity at angiotensin 2 receptor in rabbit aortic strip assessed as inhibition of contractile activity; settings: Oryctolagus cuniculus; read-out: pA2 (converted)
Summary of the method: (§2)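 Rabbit aortic strips; the antagonist opposes angiotensin II-induced contraction. pA₂ is the negative log molar antagonist concentration that reduces the effect of a doubled agonist concentration to that of a single one. It is derived as pA₂ = (log K₂)/n, where n is the slope of log(dose ratio − 1) vs. −log antagonist concentration and K₂ is the y-intercept.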

[6] = species on record: Oryctolagus cuniculus; test: Binding affinity to angiotensin 2 receptor in rabbit aortic strip; summary of the method: as §2
[7] = test system: Rattus norvegicus; test: Pressor activity in ganglion-blocked vagotomized rat assessed as angiotensin 2 ED20 at 250 ng/kg/min, iv administered as infusion measured during infusion
[8] = test system: Rattus norvegicus; test: Pressor activity in ganglion-blocked vagotomized rat assessed as rise in angiotensin 2 ED20 at 250 ng/kg/min, iv administered as infusion measured during infusion relative to untreated control
[9] = test system: Rattus norvegicus; test: Pressor activity in ganglion-blocked vagotomized rat assessed as rise in blood pressure at 250 ng/kg/min, iv administered as infusion measured after 3 mins relative to control
[10] = test system: Rattus norvegicus; test: Pressor activity in ganglion-blocked vagotomized rat assessed as rise in blood pressure at 250 ng/kg/min, iv administered as infusion measured after 10 mins relative to control
[11] = test system: Rattus norvegicus; test: Pressor activity in ganglion-blocked vagotomized rat assessed as rise in blood pressure at 250 ng/kg/min, iv administered as infusion measured after 30 mins relative to control

Row | Molecule | Activity [1] | Activity [2] | Activity [3] | Ratio [4] | Kb [5] | log K [6] | ED20 [7] | Ratio [8] | Activity [9] | Activity [10] | Activity [11]
1 | CC[C@H](C)[C@H](NC(=O)[C@H](Cc1ccc(O)cc1)NC(=O)[C@@H](NC(=O)[C@H](CCCNC(=N)N)NC(=O)CN(C)C)C(C)C)C(=O)N[C@@H](Cc1cnc[nH]1)C(=O)N1CCC[C@H]1C(=O)N[C@H](C(=O)O)[C@@H](C)O (Me2Gly-RVYIHPT-OH) | 7.5 mmHg | 12.57 mmHg | 11.71 mmHg | 0.38 | 29.5 nM | 2.83 | 7.7 ng | 4.49 |  |  | 
2 | CC[C@H](C)[C@H](NC)C(=O)N[C@@H](CCCNC(=N)N)C(=O)N[C@H](C(=O)N[C@@H](Cc1ccc(O)cc1)C(=O)N[C@H](C(=O)N[C@@H](Cc1cnc[nH]1)C(=O)N1CCC[C@H]1C(=O)N[C@H](C(=O)O)[C@@H](C)O)[C@@H](C)CC)C(C)C (H-[NMeI]RVYIHPT-OH) |  |  |  | 0.12 | 20.9 nM | 2.48 | 3.59 ng | 2.37 | 4.33 mmHg | 6.66 mmHg | 8.05 mmHg
3 | CC[C@H](C)[C@H](NC(=O)[C@H](Cc1ccc(O)cc1)NC(=O)[C@@H](NC(=O)[C@H](CCCNC(=N)N)NC(=O)CNC)C(C)C)C(=O)N[C@@H](Cc1cnc[nH]1)C(=O)N1CCC[C@H]1C(=O)N[C@H](C(=O)O)[C@@H](C)OC | 13.82 mmHg | 15.88 mmHg | 15.06 mmHg | 0.48 | 1.74 nM | 8.39 | 95.26 ng | 62.52 |  |  | 
4 | CC[C@H](C)[C@H](NC(=O)[C@H](Cc1ccc(O)cc1)NC(=O)[C@@H](NC(=O)[C@H](CCCNC(=N)N)NC(=O)CNC(=N)N)C(C)C)C(=O)N[C@@H](Cc1cnc[nH]1)C(=O)N1CCC[C@H]1C(=O)N[C@H](C(=O)O)[C@@H](C)O (Guanidinoacetyl-RVYIHPT-OH) |  |  |  | 0.15 | 58.9 nM | 2.12 | 1.14 ng | 1.02 | 0.5 mmHg | 0.75 mmHg | 3.5 mmHg
5 | CC[C@H](C)[C@H](NC(=O)[C@H](Cc1ccc(O)cc1)NC(=O)[C@@H](NC(=O)[C@H](CCCN=C(N)N)NC(=O)CNC)C(C)C)C(=O)N[C@@H](Cc1c[nH]cn1)C(=O)N1CCC[C@H]1C(=O)N[C@H](C(=O)O)[C@@H](C)O (H-[Sar]RVYIHPT-OH) | 9.46 mmHg | 9.66 mmHg | 9.2 mmHg | 0.6 | 1.62 nM | 8.1 | 44.55 ng | 26.9 |  |  | 
6 | CC[C@H](C)[C@H](NC(=O)[C@H](Cc1ccc(O)cc1)NC(=O)[C@@H](NC(=O)[C@H](CCCNC(=N)N)NC(=O)CNC)C(C)C)C(=O)N[C@@H](Cc1cnc[nH]1)C(=O)N1CCC[C@H]1C(=O)N[C@@H](COC)C(=O)O | 15.66 mmHg | 16.16 mmHg | 11.16 mmHg | 0.49 | 0.219 nM | 5.58 | 37 ng | 24.04 |  |  | 
7 | H-RVYIHPT-OH |  |  |  | 0.24 | 29.5 nM | 2.83 | 3.01 ng | 1.47 | 0.5 mmHg | 1.5 mmHg | 4.5 mmHg
